Reference: PubChem BioAssay
Activity calls are given as the source filed them.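 How the source made its calls, unless noted: active means viability loss from added drug above about 55%, and viability with drug at most 40%, in both replicates (limit read from the data, passing the limit was not always enough); inconclusive means both conditions met in only one replicate; inactive means neither replicate meets both conditions.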

What was measured:
[1] = reducers of endogenous Her2 protein level, primary screen, SKBR3 breast tumor cells, AlphaScreen, ATP viability (AID 461;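 active means Her2 level under about 52% in both replicate screens, with viability over 70% of control, limit read from the data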;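 on Her2 level: lower value means less Her2 protein in the cells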;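 on viability: percent of carrier control wells set as 100% viability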); details: 18-24 h, measured here: SKBR3 viability, ATP luminescence, at 10 µM
[2] = biological target: Receptor tyrosine-protein kinase erbB-2 (Homo sapiens) (UniProt P04626); assay: as above; details: 18-24 h, at 10 µM, stronger effect = lower value
[3] = SK-BR-3 cell growth inhibitors, pilot screen, 24 h, human (AID 572;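 active means viability at or below 10% of carrier control in both of two separate runs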;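 further: compound exposure lasted between 18 and 24 h rather than exactly 24 h; 100% = carrier-treated control wells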); details: SK-BR-3 viability, CellTiter-Glo luminescence, at 10 µM, stronger effect = lower value
[4] = HUVEC growth inhibition – cell-based, human, primary screen (AID 575;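 active means viability at or below 30% in both replicate assays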;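 further: 100% = median of untreated cell wells with 0.1% DMSO on each plate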); details: HUVEC proliferation, CellTiter-Glo luminescence, 72 h; at 10 µM; stronger effect = lower value
Summary of the method: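 System – primary HUVEC, no more than 12 passages · Medium – Low-serum (2% FBS) EBM, supplemented · Times – 72 h exposure, 37 °C, 5% CO2, 30 min RT equilibration · Measured by – luminescent ATP assay · Read-out – % viability relative to median vehicle-well signal on each plate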

[5] = growth inhibitors of H69AR lung tumor, primary screen, human, duplicate replicates (AID 580;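 active means viability at or under a set limit in both replicates, limit being median viability minus 3 SD, cut at about 48% in these data, passing the limit was not always enough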;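 further: 100% = mean luminescence of untreated wells and 0% = no signal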); details: H69AR lung tumor cells viability, ATP luminescence, 72 h; at 10 µM; stronger effect = lower value
[6] = reversal of MRP1-mediated doxorubicin resistance, pilot screen, H69AR cells, doxorubicin co-treatment (AID 601); details: CellTiter-Glo, 72 h, at 10 µM; for differential viability (reversal): stronger effect = higher value
[7] = 384-well plate pilot, post-Golgi transport modulator project, inhibition of yeast transport mutant growth (AID 636; in the data active means inhibition above about 31%); details: absorbance 615 nm, about 18 h, stronger effect = higher value
[8] = growth suppression of yeast trafficking mutant, preliminary HTS, modulators of trafficking downstream of Golgi apparatus project, 1536-format plate, OD 615 nm (AID 637; in the data active means inhibition above about 30%); details: yeast transport mutant growth, absorbance 615 nm, 18 h; stronger effect = higher value
[9] = H69AR cells + 2 uM doxorubicin, measured here: viability with 2 uM doxorubicin, stronger effect = lower value
[10] = H69AR cells, compound alone cytotoxicity

Chain of Receptor tyrosine-protein kinase erbB-2 (Homo sapiens) (P04626 whole entry, looked up): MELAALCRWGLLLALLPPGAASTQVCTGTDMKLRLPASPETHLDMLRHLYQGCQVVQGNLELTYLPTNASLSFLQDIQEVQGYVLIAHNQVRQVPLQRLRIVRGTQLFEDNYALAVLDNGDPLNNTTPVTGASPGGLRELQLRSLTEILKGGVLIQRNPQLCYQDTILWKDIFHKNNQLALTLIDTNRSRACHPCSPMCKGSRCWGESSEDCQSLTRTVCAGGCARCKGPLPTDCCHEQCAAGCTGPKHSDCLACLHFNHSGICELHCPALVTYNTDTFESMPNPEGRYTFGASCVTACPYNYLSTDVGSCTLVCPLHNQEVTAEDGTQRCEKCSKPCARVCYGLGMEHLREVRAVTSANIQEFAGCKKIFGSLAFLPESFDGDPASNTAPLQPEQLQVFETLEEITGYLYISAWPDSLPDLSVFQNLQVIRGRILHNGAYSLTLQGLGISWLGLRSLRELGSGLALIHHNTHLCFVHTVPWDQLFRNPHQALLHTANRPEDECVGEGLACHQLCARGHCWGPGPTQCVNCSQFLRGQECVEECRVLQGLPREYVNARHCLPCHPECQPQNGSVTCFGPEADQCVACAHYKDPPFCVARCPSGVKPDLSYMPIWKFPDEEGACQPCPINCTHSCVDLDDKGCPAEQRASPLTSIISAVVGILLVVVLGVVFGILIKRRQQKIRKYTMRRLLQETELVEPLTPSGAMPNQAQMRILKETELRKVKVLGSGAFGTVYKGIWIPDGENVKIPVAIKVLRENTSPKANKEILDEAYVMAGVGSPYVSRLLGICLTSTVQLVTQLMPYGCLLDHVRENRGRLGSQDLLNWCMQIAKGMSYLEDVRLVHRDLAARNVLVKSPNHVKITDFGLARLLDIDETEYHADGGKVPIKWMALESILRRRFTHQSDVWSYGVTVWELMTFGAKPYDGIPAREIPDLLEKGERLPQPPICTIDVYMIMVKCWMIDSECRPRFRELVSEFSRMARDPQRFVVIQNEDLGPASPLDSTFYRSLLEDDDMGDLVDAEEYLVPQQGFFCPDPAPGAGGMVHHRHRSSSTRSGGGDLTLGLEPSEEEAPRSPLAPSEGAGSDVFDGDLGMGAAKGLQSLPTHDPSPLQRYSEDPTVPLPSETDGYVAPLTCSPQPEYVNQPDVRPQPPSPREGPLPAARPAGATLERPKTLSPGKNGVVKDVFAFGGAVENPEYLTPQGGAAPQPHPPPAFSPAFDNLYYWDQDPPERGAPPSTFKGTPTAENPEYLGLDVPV

Row | Structure (SMILES) | viability [1] [%] | Her2 level [2] | viability [3] | viability [4] | viability [5] | differential viability (reversal) ([6]; H69AR cells + 2 uM doxorubicin) | viability [6, 9] [%] | viability [6, 10] [%] | inhibition [7] | inhibition [8]
1 | Cc1cccc(NC(=O)c2cc3n(n2)C(C(F)(F)F)CC(c2ccc4c(c2)OCO4)N3)c1 (stereo not given) | 113 | 68.5% (inactive) | 113% (inactive) | 56.9% (inactive) | 73.9% (inactive) | -6.35% (inactive) | 80.2 | 73.9 | -0.53% (inactive) | 1.61% (inactive)
2 | COc1ccc(S(=O)(=O)N2CCOCC2)cc1C(=O)Nc1cc(C)on1 | 102 | 124% (inactive) | 102% (inactive) | 102% (inactive) | 93.9% (inactive) | 8.07% (inactive) | 85.8 | 93.9 | -3.42% (inactive) | -9.83% (inactive)
3 | O=C(NCCc1ccccn1)c1ccc(COc2ccccc2)o1 | 80 | 100% (inactive) | 80% (inactive) | 103% (inactive) | 102% (inactive) | 6.97% (inactive) | 95.3 | 102 | -2.99% (inactive) | 0.33% (inactive)
4 | CCCc1cc(=O)n2[nH]c(-c3ccc(Br)cc3)cc2n1 | 90.5 | 71.5% (inactive) | 90.5% (inactive) | 56.2% (inactive) | 73.1% (inactive) | -15.6% (inactive) | 88.7 | 73.1 | -2.76% (inactive) | -1.9% (inactive)
5 | CC1(C)CNC(=O)c2sc(N3CCOCC3)nc2C1 | 114 | 87% (inactive) | 114% (inactive) | 67.9% (inactive) | 77.3% (inactive) | -4.71% (inactive) | 82 | 77.3 | -3.82% (inactive) | 1.27% (inactive)
6 | Oc1c(Cl)cc(Cl)cc1CNc1ccc(Br)cn1 | 100 | 88% (inactive) | 100% (inactive) | 74.8% (inactive) | 93.2% (inactive) | -3.58% (inactive) | 96.8 | 93.2 | 1.58% (inactive) | 13.4% (inactive)
7 | CCOC(=O)N1CCN(C(=O)COc2ccc(Br)cc2Cl)CC1 | 96 | 112% (inactive) | 96% (inactive) | 117% (inactive) | 93.7% (inactive) | 2.46% (inactive) | 91.2 | 93.7 | -1.17% (inactive) | -5.33% (inactive)
8 | Cc1cnc(SCCc2ccncc2)nc1C | 97 | 109% (inactive) | 97% (inactive) | 109% (inactive) | 86.6% (inactive) | 9.61% (inactive) | 76.9 | 86.6 | -2.05% (inactive) | 5.17% (inactive)
9 | CCOC(=O)C1=C(C)NC(SC(C)=O)=NC1c1ccc(OC(C)=O)c(OC)c1 (stereo not given) | 106 | 95.5% (inactive) | 106% (inactive) | 82.9% (inactive) | 85.3% (inactive) | -9.22% (inactive) | 94.5 | 85.3 | -6.84% (inactive) | -6.36% (inactive)
10 | CCOC(=O)c1cc2sccc2n1Cc1ccccc1 | 100 | 116% (inactive) | 100% (inactive) | 97.9% (inactive) | 96% (inactive) | 15.4% (inactive) | 80.7 | 96 | -2.8% (inactive) | 1.8% (inactive)
11 | Cc1[nH]n2c(=O)cc(Cc3ccccc3)nc2c1C#N | 97.5 | 80% (inactive) | 97.5% (inactive) | 97.1% (inactive) | 81.5% (inactive) | -10.1% (inactive) | 91.6 | 81.5 | -2.89% (inactive) | -1.45% (inactive)
12 | COC(=O)CCN1CCC(C(N)=O)CC1 | 100 | 113% (inactive) | 100% (inactive) | 102% (inactive) | 100% (inactive) | 15% (inactive) | 85.1 | 100 | -6.8% (inactive) | 2.46% (inactive)
13 | C=CCN(C(=O)CNC(=O)c1ccco1)C(C(=O)NC1CCCCC1)c1ccccc1F (stereo not given) | 108 | 108% (inactive) | 108% (inactive) | 96.2% (inactive) | 100% (inactive) | 6.92% (inactive) | 93.5 | 100 | -2.43% (inactive) | 1.27% (inactive)
14 | Cc1ccccc1NC(=O)C1CCN(c2cnccn2)CC1 | 98.5 | 103% (inactive) | 98.5% (inactive) | 89.2% (inactive) | 101% (inactive) | 8.59% (inactive) | 92.2 | 101 | -7.07% (inactive) | -5.48% (inactive)
15 | COc1ccc(/C(O)=C2/C(=O)C(=O)N(CCCN(C)C)C2c2ccco2)cc1Cl (stereo not given) | 104 | 98.5% (inactive) | 104% (inactive) | 120% (inactive) | 95.8% (inactive) | 7.21% (inactive) | 88.6 | 95.8 | -6.62% (inactive) | -10.7% (inactive)
16 | CCC(C)(C)NC(=O)C(c1ccco1)N(C(=O)Cn1nnc2ccccc21)c1ccc2c(c1)OCO2 (stereo not given) | 92.5 | 85% (inactive) | 92.5% (inactive) | 78.1% (inactive) | 105% (inactive) | 18.9% (inactive) | 85.9 | 105 | -0.53% (inactive) | -1.13% (inactive)
